This is an account of results in ChEMBL document CHEMBL4513216, “Probing the Open Global Health Chemical Diversity Library for Multistage-Active Starting Points for Next-Generation Antimalarials” (ACS Infect Dis, 2020).

This data set can be described thus: Toxicity liver stage against HepG2, at 10uM. Also noted: test concentration 10 uM, cell line HepG2-A16-CD81EGFP. The following applies: human, HepG2-A16-CD81EGFP cells; read-out: INHIBITION
Type of data set: cell-based. Put shortly:
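Uninfected HepG2-A16-CD81EGFP cells, 3 × 10^3 per well, 1536-well, plated on prespotted compound at 10 μM final, parasite-free screening media added to match infected plates; puromycin 10 μM positive, DMSO 0.5% negative; run in parallel with 48 h PbLuc assay at 37 °C, 5% CO2; viability by CellTiter-Glo luminescence, normalized to controls.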

With `O=C1Nc2ccccc2CN(CC2CC2)C12CCNC2` (configuration not stated), the cytotoxicity at 10 µM stood at 6.09%. The value for `N#Cc1ccnc(N2CCN(C(=O)NC3CCS(=O)(=O)C3)CC2)c1` (configuration not stated) was -6.83%; that for `COc1ccc2cc(CNCc3c(C)nn(C)c3N(C)C)ccc2c1` was -20.4%; that for `Cc1cc(C(=O)N2CCCC(c3nccn3Cc3cscn3)C2)on1` (configuration not stated) was -1.32%. Take `CC(C)N(C)CCNC(=O)N(C)CC1CCOCC1`: the cytotoxicity at 10 µM is -17.2%.

`CC(C)CN1CCCn2nc(CNC(=O)c3cccnc3O)cc2C1`: the cytotoxicity at 10 µM was -14.4%. For `Cn1cccc1C(=O)N1C[C@@H]2C[C@@H](c3nc(C4CC4)cs3)O[C@@H]2C1`, the cytotoxicity at 10 µM was -113%. Turning to `CCn1nc(C)c(NC(=O)CN2CCC(c3ccccc3Cl)C2)c1C` (configuration not stated), the cytotoxicity at 10 µM is -7.58%. As for `CN(CCc1ccccc1)c1cnn(Cc2ccccn2)c(=O)c1`, the figure is -7.03%. As for `CC(C)c1cc(N2CCC(CCC(=O)NC3CC3)CC2)n2nccc2n1`, the figure is -9.12%; as for `CC1=Nc2c(c(=O)[nH]n2C2CCCCC2)C(c2cccnc2)S1` (configuration not stated), 6.72%. As for `CC(=O)N1CCCN(C(=O)c2csc(-c3ccc(C)cc3C)n2)CC1`, the figure is 20.8%.

In the case of `CC(C)(C)OC(=O)NCC(=O)NCc1ccc(Cl)s1`, the cytotoxicity at 10 µM is -11.3%. The value for `Cc1cnn(-c2ccc(S(N)(=O)=O)cc2F)c1` was 1.64%.

Take `Cc1cc(C)nc(CN(C)c2nc(C3CCCC3)nc3c2cnn3C)c1`: the cytotoxicity at 10 µM is 12.4%. With `CN1C(=O)C2(CCN(CC3CC3)CC2)c2ccccc21`, the cytotoxicity at 10 µM amounted to 3.16%. The value for `COCCN1CCC(NCc2cccnc2)C1` (configuration not stated) was -10.4%. On to `CN(C(=O)Cc1c[nH]c2ccccc12)C1CCN(c2ccccn2)CC1`, for which the cytotoxicity at 10 µM was found to be 9.36%.

As for `Clc1ccc2oc(C3CCN(Cc4cccnc4)CC3)nc2c1`, the cytotoxicity at 10 µM was 9.82%. The value for `Cc1cc(C)c(C(=O)NC2CCCc3nc(N(C)C)ncc32)cc1C` (configuration not stated) was -1.25%. Turning to `COCC1CCCN(C(=O)c2ccccc2NCc2cccnc2)C1` (configuration not stated), the cytotoxicity at 10 µM worked out at 8.47%.

Regarding `c1cc(-c2ccc3nc(C4CCN(CC5CC5)CC4)nn3c2)cs1`, the cytotoxicity at 10 µM is -12.2%. The value for `CCN(Cc1ccc(Cl)s1)S(=O)(=O)CC` was -1.11%; that for `Cc1nc(CCN(C)C(=O)CCNC(=O)c2ccccc2F)no1` was 6.35%; that for `C1CC(CN2CCO[C@H]3[C@H](OCC4CC4)CC[C@@H]32)CCO1` was -13.3%.

Regarding `COCCn1ccc2c(NC(=O)C(C)C)cccc21`, the cytotoxicity at 10 µM came out at 1.01%. As for `COCCn1ccc(NC(=O)Nc2ccccn2)n1`, the figure is 3.18%.

`O=C(Nc1ccc2ncccc2c1)C1CC(=O)N(Cc2ccccn2)C1` (configuration not stated): the cytotoxicity at 10 µM is 3.31%.

Regarding `Cn1cc(N2CC3(CCN(CC4CCC4)CC3)OCC2=O)cn1`, the cytotoxicity at 10 µM was -0.269%. As to `O=C(CS(=O)(=O)Cc1ccc(Br)cc1F)Nc1cn[nH]c1`, the cytotoxicity at 10 µM was -9.2%. The value for `COCC(c1cccc(C(F)(F)F)c1)N(C)C(=O)c1ccco1` (configuration not stated) was -9.07%; that for `O=C(CCCc1nnc(-c2ccccc2)o1)N1CCN(CCO)CC1` was -6.31%; that for `COc1ccc(Cl)cc1NC(=O)CCC1CCCN(Cc2ncon2)C1` (configuration not stated) was -4.18%. The value for `CCC(C)C(=O)NCc1cccc(OCCN(C)C2CCOCC2)c1` (configuration not stated) was -0.114%; that for `CC(Oc1ccc(OCc2ncc(C(C)C)o2)cc1)C(N)=O` (configuration not stated) was -10.4%; that for `Cc1ccc(C(=O)Nc2cn[nH]c2)cc1F` was -14.7%. As for `CSCCCNC(=O)Nc1cccc(-c2nccn2C)c1`, the cytotoxicity at 10 µM is -6.25%.

For the compound `O=C(NN1CCCc2ccccc21)c1c[nH]c(=O)[nH]1`, the cytotoxicity at 10 µM came to 8.73%. With `COc1ccccc1[C@@H]1CN(Cc2ccc3nsnc3c2)C[C@H]1C(=O)O`, the cytotoxicity at 10 µM is -4.18%. The value for `O=C(NC1CCCC1)[C@@H]1C[C@@H]2CCN(Cc3ccoc3)C[C@H]2O1` was -110%; that for `COCCCNC(=O)CN1CCC(c2ccccc2)C1` (configuration not stated) was 20.3%; that for `Cc1ncnc2c1CCN(C(=O)c1cccc(F)c1)CC2` was 8.27%. On to `O=C1CCCN1C1CCCN(CCn2cc(Cl)cn2)C1` (configuration not stated), for which the cytotoxicity at 10 µM was -0.626%. The value for `COc1ccc(NC(=O)c2cnc(N(C)C3CCCCC3)nc2N)cc1` was -3.64%; that for `CC(=O)N1C[C@H](NS(=O)(=O)N2CCCC2)[C@@H](c2ccc(C)o2)C1` was -1.91%. As for `Cc1cc(F)ccc1-c1cc(NCCO)nc2[nH]ccc12`, the figure is 21.7%; as for `COC1COC2(CCN(Cc3ccccc3C)CC2)C1` (configuration not stated), 2.84%. The value for `O=C([C@@H]1C[C@@H]2CCN(C3CCOCC3)C[C@H]2O1)N1CCCC1` was 4.5%; that for `Cc1cnn(CC2CN(CC(=O)Nc3cccnc3)CCO2)c1` (configuration not stated) was 8.1%. Regarding `COc1cccc(OCCCc2cc(C#N)ccn2)c1`, the cytotoxicity at 10 µM was -9.72%. The value for `COc1ccc(C2CCCN2c2cnccn2)c(OC)c1` (configuration not stated) was 3.72%; that for `CN(C)CC(=O)N1CCC2(CC1)COCCN(c1ncccn1)C2` was 5.38%. As for `CCN(C(=O)C1CCC1)C(c1cccnc1)c1ccc2c(c1)CCO2` (configuration not stated), the figure is -7.88%; as for `Cc1cc(CNC(=O)Nc2cc(F)cc(N3CCCC3)c2)no1`, -17.7%; as for `CN(C)c1cnn(Cc2nc3ccccc3n2C)c(=O)c1`, 10.9%. Regarding `Cc1cnn(Cc2ccc(NC(=O)N3CCCC3)cc2)c1`, the cytotoxicity at 10 µM is 1.18%. As for `Cc1cnc(N2CC[C@@H]3O[C@@H](COCc4ccccn4)CC[C@@H]32)nc1`, the figure is -88.3%. For the compound `Cc1ccc(Oc2ncccc2C(=O)N(C)CCCN(C)C)c(C)c1`, the cytotoxicity at 10 µM was -1.16%. As for `Cc1n[nH]c(C)c1CN(C)C(C(=O)O)c1ccc2c(c1)OCO2` (configuration not stated), the cytotoxicity at 10 µM is 6.86%.

In the case of `Cc1csc2cc(C(=O)NC3CCCC3)cnc12`, the cytotoxicity at 10 µM came out at 3.13%. As to `CC(NC(=O)NCC1(c2ccc(F)cc2)CCCC1)c1nncn1C` (configuration not stated), the cytotoxicity at 10 µM was -6.27%.

For the compound `Cc1noc(C)c1CS(=O)(=O)C(C)C(=O)N(C)c1ccccc1` (configuration not stated), the cytotoxicity at 10 µM is -1.58%. As for `Cc1ccnc(N2CCCC(c3noc(C(C)C)n3)C2)n1` (configuration not stated), the figure is 21.9%; as for `O=C(CC1CC1)N1Cc2nccn2CC(Cn2ncccc2=O)C1` (configuration not stated), 7.04%; as for `O=C(c1cnc(Nc2ccccc2)nc1)N1CCC2(CCNCC2)CC1`, -5.96%. The value for `c1cnn(Cc2ccc(CN3CCC4(CCCNC4)C3)cc2)c1` (configuration not stated) was -3.71%; that for `CCOCC1CCN(C(=O)C(c2ccc(F)cc2)N(C)C)CC1` (configuration not stated) was 1.31%; that for `CCN(Cc1ccco1)C(=O)NCC(C)N1CCc2sccc2C1` (configuration not stated) was 9.08%. The value for `Cc1nonc1OCCNC(=O)COc1ccc(Cl)cc1Cl` was 3.95%; that for `COc1cccc(SCC(=O)N2CCC(N3CCCC(O)C3)CC2)c1` (configuration not stated) was -18.7%; that for `Cc1nn(C)c(C)c1NC(=O)CN1CCOC(Cn2cccn2)C1` (configuration not stated) was -1.81%. As to `Cc1cccc(CN2CCCC3(CCN(C4CCSCC4)C3)C2=O)c1` (configuration not stated), the cytotoxicity at 10 µM is 2.55%. For `O=C(CCNc1ncccn1)Nc1cc(C(F)(F)F)c[nH]c1=O`, the cytotoxicity at 10 µM was -6.45%.

On to `COc1cc(CNc2ccc(C)c(Cl)c2)ccc1OCC(N)=O`, for which the cytotoxicity at 10 µM worked out at 7.1%. The value for `COc1ccc(C(C)N2CCC(NS(C)(=O)=O)CC2)cc1Cl` (configuration not stated) was -41.2%. The value for `Cc1cnn(C2CCCN(C(=O)COc3ccc(C(N)=O)cc3)C2)c1` (configuration not stated) was -0.0295%; that for `O=C(c1ccncc1F)N1CCN(CC2CC2)c2ncccc2C1` was 6.48%. The value for `CCn1nc(C)c2nc(C(C)C)nc(NCCc3ccc(O)cc3)c21` was 18.1%; that for `CC(C)(C)c1nc(NS(=O)(=O)c2cccc(F)c2)no1` was -10.8%. In the case of `CN1CCCN(CCCNC2CCc3cc4c(cc32)OCCO4)CC1` (configuration not stated), the cytotoxicity at 10 µM is -3.68%. Regarding `CC(C)NC(=O)N1CCC2(CC1)C(=O)NCCN2Cc1ccccc1`, the cytotoxicity at 10 µM worked out at 1.29%.

As for `CCC(=O)N1CCc2[nH]cnc2C12CCN(C(=O)c1snnc1C)CC2`, the cytotoxicity at 10 µM was found to be 13.9%. For `COc1ccc(Br)cc1NCC(=O)NC(C)(C#N)C1CC1` (configuration not stated), the cytotoxicity at 10 µM stood at 23.4%.

Regarding `Cc1cc(C)nc(N2CC=C[C@@H]2C(=O)NCc2ccc3c(c2)OCO3)n1`, the cytotoxicity at 10 µM was -8.49%. As for `CCOC(=O)N1CCN(CC(=O)Nc2ccc(F)cc2Cl)CC1`, the figure is 6%; as for `CNC(=O)c1cccc(CNC(C)c2cc(C)ccc2OC(F)F)c1` (configuration not stated), 20.2%.

Turning to `CNC(=O)COC(=O)c1ccoc1CN1c2ccccc2CC1C` (configuration not stated), the cytotoxicity at 10 µM was 0.165%. As for `Cc1nc[nH]c1-c1nccn1CCN1CCCOC1=O`, the figure is -2.32%; as for `O=S(=O)(c1ccc(-c2cnco2)cc1)N1CCCC2(CCNCC2)CC1`, -11.2%.

Turning to `CNS(=O)(=O)CC(=O)N(Cc1ccsc1)c1ccccc1`, the cytotoxicity at 10 µM is -2.4%.

With `O=C(C(CNCc1ccncc1)c1ccccc1)N1CCOCC1` (configuration not stated), the cytotoxicity at 10 µM is -19%. The value for `COc1ccc2nnc(CCCC(=O)NCc3ccccc3OC)n2n1` was -5.95%; that for `COC[C@@H]1CCC[C@]12CN(Cc1ccco1)CCO2` was -4.89%; that for `Cc1cc(S(=O)(=O)Nc2onc(C)c2C)sc1C` was 5.54%.

`CCn1cc(-c2cc(C(F)F)n3nc(CCC(=O)O)nc3n2)cn1`: the cytotoxicity at 10 µM was -2.78%. The value for `Cc1nn(C)c(N2CCOCC2)c1CNC1CCOc2ccccc21` (configuration not stated) was -7.44%; that for `COc1cccc(COCC(O)CN(C)c2ccc(C)cc2C)c1` (configuration not stated) was 9.66%.
